Assay outcomes from PubChem.
Shown are actives, neighbours in structure and some others; about 3.7% of the full set was active somewhere.
Kir21 block: inhibitors of mouse Kir2.1 inward-rectifier potassium channel. Inward rectifier potassium channel 2 (Mus musculus), P35561. HEK293-Kir2.1, FluxOR thallium flux fluorescence; stronger effect = lower value. B-score at 10 µM. 310,000 tested, 0.85% active. AID 1672, 2009;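 active means fluorescence ratio B-score at or below minus 3 SD of library scores, with starting-brightness B-score within 2 SD, cut at about -4.2 in these data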;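 further: channel flux triggered by added potassium and thallium sulfate stimulus; B-score of peak minus minimum fluorescence over baseline after thallium stimulus; more negative B-score means stronger Kir2.1 block with less thallium influx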
KCNQ1 act: potentiators or activators of KCNQ1 channel, primary screen, cell-based, thallium flux, high-throughput; Potassium voltage-gated channel subfamily KQT member 1 (Homo sapiens), P51787; CHO-K1 KCNQ1, thallium flux FluxOR fluorescence; stronger effect = higher value; B-score at 10 µM; 310,000 tested, 0.35% active; AID 2648, 2010;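 active means fluorescence ratio B-score, a plate-corrected score, at least three library SD, with initial intensity B-score within 5 SD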
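Material: CHO-K1 cells stably expressing KCNQ1. Medium: assay buffer for compound exposure, DMSO matched across wells. Reagent: K+/Tl+ depolarizing stimulus. Compound dosing: single-concentration screen. Times: 37 °C overnight plating, 90-min dark dye load, 20-min compound pretreatment. Technique: FluxOR Tl+ flux fluorescence.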
KCNQ1 block: inhibitors of human KCNQ1 channel, primary screen, cell-based, thallium flux, high-throughput. Potassium voltage-gated channel subfamily KQT member 1 (Homo sapiens), P51787. CHO-K1 KCNQ1, FluxOR thallium flux fluorescence; stronger effect = higher value. B-score at 10 µM. 310,000 tested, 1.3% active. AID 2642, 2010;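 active means compounds whose thallium flux B-score, printed positive for inhibition, exceeds three library SD while starting fluorescence stays within three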;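 further: channel opened by potassium depolarization with thallium stimulus after 20 min compound exposure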
KCNK3 block: human KCNK3 channel inhibitors, primary screen, CHO cells, FluxOR thallium flux, B-score; Potassium channel subfamily K member 3 (Homo sapiens), O14649; AID 602410, 2012; 340,000 tested, 0.84% active; B-score at 10 µM; FluxOR fluorescence; stronger effect = lower value;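 active means B-score under library mean minus 4 SD, starting fluorescence ratio at most library mean plus 5 SD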;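 further: more negative B-score means stronger inhibition of thallium flux through KCNK3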
Target sequence (O14649 whole entry, looked up): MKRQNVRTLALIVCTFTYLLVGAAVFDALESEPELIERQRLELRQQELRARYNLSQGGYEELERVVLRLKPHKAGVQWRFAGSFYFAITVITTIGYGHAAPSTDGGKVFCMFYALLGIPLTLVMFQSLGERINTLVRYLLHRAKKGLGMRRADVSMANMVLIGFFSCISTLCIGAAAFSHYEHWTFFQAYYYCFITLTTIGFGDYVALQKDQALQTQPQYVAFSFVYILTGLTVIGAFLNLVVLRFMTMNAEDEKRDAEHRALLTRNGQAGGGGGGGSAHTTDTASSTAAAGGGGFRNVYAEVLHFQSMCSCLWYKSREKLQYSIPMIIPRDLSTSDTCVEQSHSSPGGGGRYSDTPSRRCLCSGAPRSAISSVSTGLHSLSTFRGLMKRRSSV
KCNK9 block: KCNK9 potassium channel inhibitors, primary screen, HEK293 cells, thallium flux; FluxOR thallium flux fluorescence; stronger effect = lower value; Potassium channel subfamily K member 9 (Homo sapiens), Q9NPC2; 310,000 tested, 1.2% active; B-score at 10 µM;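 active means ratio B-score over 3 SD below the library mean, with starting fluorescence within 5 SD of its mean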;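 further: negative B-score means less thallium flux so channel inhibition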
hERG protect: hERG rescue from dofetilide block, primary screen, cell-based, CHO-hERG, FluxOR thallium flux, dofetilide IC70; dofetilide IC70 present; activation (rescue from dofetilide block), less the hit threshold, % at 10 µM; 310,000 tested, 0.51% active;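 active means activation above the mean of controls blocked by dofetilide plus 5 SD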;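 further: thallium influx through hERG after potassium depolarization seen as dye fluorescence rise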
Of the large screens only hits and unclear results are named; the others gave an inactive call.

Cc1nc(N2CCN(Cc3ccccc3)CC2)c(C#N)c2c1COC(C)(C)C2	Kir21 block -7.51
NC(=O)c1cccc2c1C(=O)N(C1CCCCC1)C2	none
Cc1ccc(C2(CCNCc3ccc(N(C)C)cc3)CCOC(C(C)C)C2)cc1 (centres undefined)	Kir21 block -4.68
CCCCCn1c(NCc2ccco2)nc2ccccc21	Kir21 block -4.5
O=C1OC(c2ccccc2)(c2ccc(O)cc2)c2ccccc21 (centres undefined)	none (no result: Kir21 block, KCNQ1 act, KCNQ1 block, KCNK9 block, hERG protect)
COc1ccc(NC2=C(C(C)=O)C(c3ccc(N(C)C)cc3)C(C(C)=O)C(C)(O)C2)cc1 (centres undefined)	none
COCCNC(=O)C(c1cccs1)N(C(=O)Cn1nnc2ccccc21)c1ccc(OC)cc1 (centres undefined)	none
Cc1ccsc1C1Nc2ccccc2-c2nc3ccccc3n21 (centres undefined)	none
O=C(O)c1ccc(CSc2nnc(-c3ccccc3Br)o2)cc1	none
CCOC(=O)/C(C)=N/NC(=O)c1ccc([N+](=O)[O-])cc1	KCNQ1 act 11, hERG protect 10
Cn1c(SCc2c(Cl)cccc2Cl)nc(C(F)(F)F)cc1=O	KCNK9 block -6.67
C(=N\n1cnnc1)/c1ccccn1	none
COc1ccc(C(=O)C2CCCN(Cc3cccn3-c3ccccn3)C2)cc1F (centres undefined)	none
Cc1cccc(NC(=S)NC(=O)c2ccc(Br)o2)c1C	hERG protect 46
Cc1cccc(OCC(=O)N(Cc2nnc(-c3ccccc3Cl)o2)C2CC2)c1	none (no result: Kir21 block, KCNQ1 act, KCNQ1 block, KCNK9 block, hERG protect)
O=C(Nc1cc([N+](=O)[O-])ccc1N1CCOCC1)c1ccco1	hERG protect 13.5
O=c1c2ccccc2nc(SCc2ccc([N+](=O)[O-])cc2)n1-c1ccccc1	KCNK9 block -7.7
Cc1ccc(C)c(S(=O)(=O)C(C#N)c2nc3ccccc3nc2N2CCCC2)c1 (centres undefined)	KCNK9 block -8.08
CC(C)CCN(N=O)[C@@H](Cc1ccccc1)CN(N=O)[C@@H](Cc1ccccc1)CN(C)N=O	none
CC1Nc2ncnc(N3CCN(c4ccccc4)CC3)c2N(Cc2ccc(Br)cc2)C1=O (centres undefined)	KCNK9 block -6.7
CN(C)CCCN(C(=O)c1ccc(Br)s1)c1nc2cc3c(cc2s1)OCCO3	Kir21 block -7.8
O=C(NC(=S)Nc1ccccc1N1CCCC1)c1ccco1	KCNQ1 act 12
Cc1ccc(-c2cc(-c3ccc(Cl)cc3)c(C#N)c(N)n2)o1	Kir21 block -4.45
O=C(N/N=C\c1ccc(Sc2ccccn2)o1)c1cccc(F)c1	none
CC(C)(C)c1ccc(C(=O)NC(=S)NNC(=O)c2cccs2)cc1	KCNQ1 act 12
O=C1c2cccc3c([N+](=O)[O-])ccc(c23)C(=O)N1c1ccc(Cl)cn1	Kir21 block -4.95, KCNQ1 block 7
COc1ccccc1NC(=O)Nc1nc(CC(=O)NCc2ccccn2)cs1	none
COc1ccc(CN(C)Cc2nc(Cc3cccc(F)c3)no2)c2cccnc12	none
CCCCOc1ccc(CSCCNC(=S)Nc2ccccc2)cc1	none
CN(C)c1ccc(/C=N/N2CCN(Cc3ccccc3Cl)CC2)cc1	none
CN1CCN(CCOC2Cc3ccccc3Sc3ccc(Cl)cc32)CC1 (centres undefined)	Kir21 block -10
CC(=O)Nc1cccc(OCC(=O)NC(C)c2ccc3ccccc3c2)c1 (centres undefined)	Kir21 block -6.2
COc1cccc(NC(=O)CSc2nc3c(sc4ccccc43)c(=O)n2CCCN2CCCC2)c1	Kir21 block -5.7
CCN(Cc1ccccc1)Cc1nnnn1Cc1ccccc1	Kir21 block -6.9
CC(=O)NN1C(=O)/C(=C\c2ccc(O)cc2)SC1=S	none
Cc1ccc(Nc2cc(C)c3ccc(O)cc3n2)cc1C	Kir21 block -5.09
CCc1c(C)sc(NC(=O)c2cccs2)c1C(=O)OC(C)C	KCNK9 block -6.59
Cc1ccc(Cl)cc1NC(=S)N(Cc1cccnc1)Cc1ccccc1Cl	KCNQ1 block 6
CCOC(=O)CSC1=C(C#N)C(c2ccc(Cl)cc2)CC(=O)N1 (centres undefined)	Kir21 block -8.82
Cc1ccc(N(CC2CO2)S(=O)(=O)c2ccc([N+](=O)[O-])cc2)cc1 (centres undefined)	Kir21 block -4.32
CCOC(=O)C1CCN(Cc2cccc(Oc3ccccc3)c2)CC1	Kir21 block -6.1
Cc1cc(C)n(-c2nnc(C)n2/N=C/c2ccc(O)cc2)n1	none
CCN(CC)CCn1c2c(c(SCC(=O)Nc3nc4ccccc4s3)nc1=O)CCC2	none
Cc1ccc(N(CC(=O)N2CCc3ccccc3C2)S(C)(=O)=O)cc1	none
COc1ccccc1OCC(=O)NNC(=O)C1CCN(c2ncnc3sc(C)c(C)c23)CC1	none (no result: Kir21 block, KCNQ1 act, KCNQ1 block, KCNK9 block, hERG protect)
O=S(=O)(c1ccccc1Cl)N1CCC(Cc2ccccc2)CC1	KCNQ1 block 6
COC(=O)c1sccc1NC(=O)CC1C(=O)NCCN1C(=O)c1ccc(F)cc1 (centres undefined)	none
N#C/C(=C(/O)c1ccc(-c2cccc([N+](=O)[O-])c2)o1)c1nc2ccccc2s1	KCNQ1 block 7
CC(=O)Nc1ccc(S(=O)(=O)NCCC(=O)N2CCc3ccccc32)cc1	none
Cc1cccc(C(=O)Nc2nsc(N)n2)c1	none
Cc1sc2ncnc(N3CCC(C(=O)Nc4ccc(Cl)c(Cl)c4)CC3)c2c1C	KCNK3 block -10 (no result: Kir21 block, KCNQ1 act, KCNQ1 block, KCNK9 block, hERG protect)
Cc1cccc(CN2CCC(C(=O)Nc3cccc(-c4cccc(F)c4)c3)CC2)n1	Kir21 block -5.07
O=C(NC1CCCCC1)C(c1ccc2ncccc2c1)N(Cc1cccs1)C(=O)c1cccs1 (centres undefined)	none
CCOC(=O)c1c(N2C(=O)Nc3ccccc3N2O)n[nH]c1-c1cccc(Cl)c1	KCNQ1 act 36, hERG protect 11
COc1cc(OC)c(OC)cc1CN1CCCC(C(=O)c2ccc3c(c2)OCO3)C1 (centres undefined)	none
CC(C)C1CC(CCNCc2ccc(N(C)C)cc2)(c2ccccc2)CCO1 (centres undefined)	none
CCOC(=O)c1cc(-c2ccc(Cl)cc2)nc2onc(C)c12	KCNK9 block -8 (no result: KCNK3 block)
O=C(Nc1cccc(C(F)(F)F)c1)C1CC(=O)N(CCc2ccccc2)C1 (centres undefined)	none (no result: Kir21 block, KCNQ1 act, KCNQ1 block, KCNK9 block, hERG protect)
COc1ccc(C2c3ccc4ccccc4c3Oc3ncn(CCCO)c(=N)c32)cc1OC (centres undefined)	KCNQ1 act 9
CC(=O)c1cccc(NC(=O)C2C(c3ccccc3)C2(Cl)Cl)c1 (centres undefined)	none
O=c1ccccn1Cc1c(F)cccc1Cl	hERG protect 5.2
C=C(C)COc1ccc(-c2[nH]ncc2Oc2ccccc2OC)c(O)c1	none
